What all share (format): functional
One test has as its system Ca-Ski. Nature of the test: Cytotoxicity against human CaSKi cells after 6 days by MTT assay. Particulars: 144 h, read-out: ED50 (the source's name). The gist of the method:
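CaSki (human cervical carcinoma) kept in DMEM with 10% FBS, 2 mM L-glutamine and penicillin/streptomycin. For the assay, 1-3 × 10³ cells/100 µL were seeded and left 6 h to attach. Medium was then replaced with fresh medium holding a range of drug concentrations, plus 10 mM HEPES pH 7.3, at 37 °C in CO₂. After 6 days, MTT (1 mg/mL in PBS) was added for 4 h. Formazan was dissolved in DMSO.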
On the technique in general: Tetrazolium dyes change colour on reduction, which living cells bring about.

The next test has as its system HT-3. The test can be described thus: Cytotoxicity against human HT3 cells after 6 days by MTT assay. To be noted: HT-3, 144 h, read-out: ED50 (the source's name). In short, it runs like this: (§1)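 Human lines (hepatoma PLC/PRF/5, T24, cervical carcinoma HT-3 and SiHa) were kept in DMEM with 10% FBS, 2 mM L-glutamine and penicillin/streptomycin, plus 10 mM HEPES pH 7.3, at 37 °C in CO2. Cells at 1-3 × 10³/100 µL had 6 h to attach, then fresh medium with graded drug concentrations was added for 6 days. Survival was read by 4 h MTT (1 mg/mL in PBS, 10 µL) at 37 °C, with DMSO solubilization.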

The subject of a further test is T-24. The test can be described thus: Cytotoxicity against human T24 cells after 6 days by MTT assay. To be noted: T-24, 144 h, read-out: ED50 (the source's name). The gist of the method: as §1
The test system of a further test is SiHa. The test can be described thus: Cytotoxicity against human SiHa cells after 6 days by MTT assay. Particulars: 144 h, read-out: ED50 (the source's name). In short, it runs like this: as §1
Test [1] is described as follows: Cytotoxicity against human PLC/PRF/5 cells after 6 days by MTT assay. Particulars: PLC-PRF-5, 144 h, read-out: ED50 (the source's name). In short, it runs like this: as §1
A short description of test [2]: Cytotoxicity against mouse 212 cells after 6 days by MTT assay. To be noted: 144 h, read-out: ED50 (the source's name). In short, it runs like this: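 The 212 line is an inducible Ha-ras-transformed NIH/3T3 line. It was grown in alpha MEM with 10% calf serum and antibiotics, plus 10 mM HEPES pH 7.3, at 37 °C in CO2. Cells were seeded at 1-3 × 10³/100 µL and allowed 6 h to attach. Medium was then swapped for fresh medium carrying various drug concentrations for 6 days. MTT (10 µL of 1 mg/mL) was added for 4 h at 37 °C, and formazan was dissolved in DMSO.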

In brackets after ≈: the same amount, converted by molar mass. Numbered stars: 1 amine (or outer) side, 2 acyl side, 3 side chain; on linkers, the order of the positions; unused ones are H or OH. Bridge positions count the residues as written; N and C are the ends. Square brackets hold non-standard residues; d marks the D form. Peptide text beside a SMILES is read from it. I, II: the chains in the order shown. Actinocin(1to9) = Cc1c2oc3c(C)ccc(C(=O)[*:2])c3nc-2c(C(=O)[*:1])c(N)c1=O; NMeV = CN[C@H](C(=O)O)C(C)C; Sar = CNCC(=O)O

For `CC(C)=CCC[C@@H](C(=O)O)[C@H]1CC[C@@]2(C)C3=C(CC[C@]12C)[C@@]1(C)CC[C@H](O)C(C)(C)[C@@H]1CC3` [TRAMETENOLIC ACID], the EC50 in the test with Ca-Ski stood at 6.2 µg/mL (≈ 13.6 µM); in the test with HT-3, 3.5 µg/mL (≈ 7.66 µM); with T-24, 4.4 µg/mL (≈ 9.63 µM); with SiHa, 5.5 µg/mL (≈ 12 µM).
Take `Cc1c2oc3c(C)ccc(C(=O)N[C@@H]4C(=O)N[C@H](C(C)C)C(=O)N5CCC[C@H]5C(=O)N(C)CC(=O)N(C)[C@@H](C(C)C)C(=O)O[C@@H]4C)c3nc-2c(C(=O)N[C@@H]2C(=O)N[C@H](C(C)C)C(=O)N3CCC[C@H]3C(=O)N(C)CC(=O)N(C)[C@@H](C(C)C)C(=O)O[C@@H]2C)c(N)c1=O` [DACTINOMYCIN] (I: T[dV]P[Sar][NMeV] / II: T[dV]P[Sar][NMeV]; ester I:1-I:C, II:1-II:C; linker I:N-II:N via Actinocin(1to9)): the EC50 with Ca-Ski came to 0.0019 µg/mL (≈ 0.00151 µM); with T-24, 0.0015 µg/mL (≈ 0.00119 µM); in test [1], 0.0014 µg/mL (≈ 0.00112 µM).
`CC(C)=CCC[C@@H](C(=O)O)[C@H]1CC[C@@]2(C)C3=C(CC[C@]12C)[C@@]1(C)CCC(=O)C(C)(C)[C@@H]1CC3`: the EC50 with Ca-Ski was 7.2 µg/mL (≈ 15.8 µM); with HT-3, 6.9 µg/mL (≈ 15.2 µM); in the test on T-24, 8.2 µg/mL (≈ 18 µM); in the test with SiHa it was 5.1 µg/mL (≈ 11.2 µM); in test [1], 12.1 µg/mL (≈ 26.6 µM).
Regarding `CC(=O)O[C@H]1CC[C@]2(C)C3=C(CC[C@H]2C1(C)C)[C@]1(C)CC[C@H]([C@@H](CCC=C(C)C)C(=O)O)[C@@]1(C)CC3` [ACETYL TRAMETENOLIC ACID], the EC50 with Ca-Ski was 3.9 µg/mL (≈ 7.82 µM); in the test on T-24, 5.8 µg/mL (≈ 11.6 µM); in test [1], 9.2 µg/mL (≈ 18.4 µM).
Turning to `C=C(C)/C(C)=C\C[C@@H](C(=O)O[C@@H]1OC[C@@H](O)[C@H](O)[C@H]1O)[C@H]1CC[C@@]2(C)C3=C(CC[C@]12C)[C@@]1(C)CC[C@@H](OC(C)=O)C(C)(C)[C@@H]1CC3` [TSUGARIOSIDE C], the EC50 in the test on HT-3 was 7.2 µg/mL (≈ 11.2 µM); in the test on T-24 it was 8.6 µg/mL (≈ 13.4 µM); in the test on SiHa, 9.5 µg/mL (≈ 14.8 µM); in test [1] it was 6.5 µg/mL (≈ 10.1 µM).
`CC(=O)O[C@@H]1CC[C@]2(C)C3=C(CC[C@H]2C1(C)C)[C@]1(C)CC[C@H]([C@@H](CCC=C(C)C)C(=O)O)[C@@]1(C)CC3` [TSUGARIC ACID A]: the values for the EC50 (in the test on T-24; in test [1]) were 3.1 µg/mL (≈ 6.22 µM) and 6.8 µg/mL (≈ 13.6 µM), respectively.
On to `C=C(C)C(C)CC[C@@H](C(=O)O)[C@H]1[C@H](O)C[C@@]2(C)C3=C(CC[C@]12C)[C@@]1(C)CC[C@H](OC(C)=O)C(C)(C)[C@@H]1CC3` (stereo not given in full) [TSUGARIC ACID B], for which the EC50 in test [2] came to 10.3 µg/mL (≈ 19.5 µM).
Consider `CC(=O)O[C@@H]1CC[C@]2(C)C3=C(CC[C@H]2C1(C)C)[C@]1(C)CC[C@H]([C@@H](CCC=C(C)C)C(=O)O[C@@H]2O[C@H](CO)[C@@H](O)[C@H](O)[C@H]2O)[C@@]1(C)CC3` [TSUGARIOSIDE A], for which the EC50 in the test on HT-3 amounted to 6.8 µg/mL (≈ 10.3 µM); in the test with T-24, 1.73 µg/mL (≈ 2.62 µM); in the test on SiHa, 8.4 µg/mL (≈ 12.7 µM).

The values are drawn from ChEMBL document CHEMBL1154567, “New lanostanoids of Ganoderma tsugae” (2000).
